Source: ChEMBL document CHEMBL3758168, “Hybrid triazoles: Design and synthesis as potential dual inhibitor of growth and efflux inhibition in tuberculosis” (Eur J Med Chem, 2016)
Converted amounts (≈) assume the structure as drawn.

Key:
Format in all cases: functional
[1] = tested on: Mycolicibacterium smegmatis; test: Anti-tubercular activity against Mycobacterium smegmatis MC2 155 ATCC 700084 after 3 days by microdilution method; conditions: MC2 155 ATCC 700084, 72 h
In short: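 M. smegmatis mc2155 grown in MB7H9 + 10% OADC at 37 °C with shaking to OD600 0.8. Inoculum set to 0.5 McFarland, diluted 1:100, and mixed 1:1 with two-fold serial dilutions in MB7H9. Plates incubated 3 days at 37 °C with growth and sterility controls. MIC taken as the lowest concentration with no visible growth.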

[2] = tested on: Mycobacterium tuberculosis; test: Antibacterial activity against Mycobacterium tuberculosis H37Rv ATCC 27294T assessed as isoniazid MIC at 256 ug/ml after 7 days by microdilution checkerboard assay; conditions: 168 h
In short: (§1)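 Two-dimensional checkerboard in H37Rv at 10^5 CFU/ml in MB7H9/OADC. Partner drug (amikacin, EtBr, isoniazid, ofloxacin or rifampin) two-fold serially diluted across columns 3-11. Test compound two-fold serially diluted down rows 2-6. Plates incubated 7 days at 37 °C, then MTT added overnight. […] Run in triplicate.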

[3] = tested on: Mycobacterium tuberculosis; test: Antibacterial activity against Mycobacterium tuberculosis H37Rv ATCC 27294T assessed as ethidium bromide MIC at 256 ug/ml after 7 days by microdilution checkerboard assay; conditions: 168 h; in short: as §1
[4] = tested on: Mycobacterium tuberculosis; test: Antibacterial activity against Mycobacterium tuberculosis H37Rv ATCC 27294T assessed as ethidium bromide MIC at 128 ug/ml after 7 days by microdilution checkerboard assay; conditions: 168 h; in short: as §1
[5] = tested on: Mycobacterium tuberculosis; test: Antibacterial activity against Mycobacterium tuberculosis H37Rv ATCC 27294T assessed as ofloxacin MIC at 32 ug/ml after 7 days by microdilution checkerboard assay; conditions: 168 h; in short: as §1
[6] = tested on: Mycobacterium tuberculosis; test: Antibacterial activity against Mycobacterium tuberculosis H37Rv ATCC 27294T assessed as ofloxacin MIC at 4 ug/ml after 7 days by microdilution checkerboard assay; conditions: 168 h; in short: as §1
[7] = tested on: Mycobacterium tuberculosis; test: Antibacterial activity against Mycobacterium tuberculosis H37Rv ATCC 27294T assessed as ofloxacin MIC at 8 ug/ml after 7 days by microdilution checkerboard assay; conditions: 168 h; in short: as §1
[8] = tested on: Mycobacterium tuberculosis; test: Antibacterial activity against Mycobacterium tuberculosis H37Rv ATCC 27294T assessed as ofloxacin MIC at 16 ug/ml after 7 days by microdilution checkerboard assay; conditions: 168 h; in short: as §1
[9] = tested on: Mycobacterium tuberculosis; test: Antibacterial activity against Mycobacterium tuberculosis H37Rv ATCC 27294T assessed as amikacin MIC at 4 ug/ml after 7 days by microdilution checkerboard assay; conditions: 168 h; in short: as §1
[10] = tested on: Mycobacterium tuberculosis; test: Anti-tubercular activity against Mycobacterium tuberculosis H37Rv ATCC 27294T after 7 days by mircodilution method; conditions: 168 h
In short: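 H37Rv grown static in MB7H9 + 10% OADC at 37 °C to OD600 0.8, then diluted to about 10^5 cells/ml. Mixed 1:1 with two-fold serial dilutions in MB7H9/OADC and incubated 7 days at 37 °C. MTT added to final 2.5% and plates incubated overnight. MIC is the lowest concentration with no colour change. Run in triplicate.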

[11] = tested on: Mycobacterium tuberculosis; test: Antibacterial activity against Mycobacterium tuberculosis H37Rv ATCC 27294T assessed as rifampin MIC at 256 ug/ml after 7 days by microdilution checkerboard assay; conditions: 168 h
In short: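 M. tuberculosis H37Rv grown in MB7H9 + 10% OADC at 37 °C to OD600 0.8; plates inoculated at 10^5 CFU/ml. Rifampicin two-fold serially diluted across columns, test compound two-fold diluted down rows (two-dimensional checkerboard). Sealed, 37 °C for seven days, then MTT added and incubated overnight. MIC read as no colour change. Triplicate.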

## COc1ccc(CCN(C)CCCC(C#N)(c2ccc(OC)c(OC)c2)C(C)C)cc1OC (stereo unspecified)
[1]
  MIC: 776 µg/mL (≈ 1710 µM)
[2]
  MIC: 0.0125 µg/mL
[3]
  MIC: 0.781 µg/mL
[4]
  MIC: 3.12 µg/mL
[5]
  MIC: 2 µg/mL
[6]
  MIC: 2 µg/mL
[7]
  MIC: 2 µg/mL
[8]
  MIC: 2 µg/mL
[9]
  MIC: 2 µg/mL
[10]
  MIC: 128 µg/mL (≈ 282 µM)
[11]
  MIC: 0.125 µg/mL
